Data set [1] deals with Mus musculus. Description: Anticonvulsant activity in Albino Swiss CD-1 mouse assessed as protection against 6 Hz current-induced seizure at 100 mg/kg, ip pretreated up to 2 hrs followed by 6 Hz current induction for 3 secs relative to control. The format is functional.
Data set [2] concerns Mus musculus. Description: Anticonvulsant activity in Albino Swiss CD-1 mouse assessed as protection against maximal electroshock-induced seizures by measuring time to peak effect at 100 mg/kg, ip pretreated up to 2 hrs followed by 50 Hz current induction for […]. It counts as functional. A general note: In the maximal electroshock model the usual endpoint is tonic extension of the hind limbs.

In data set [3] the test system is Mus musculus. Description: Anticonvulsant activity in ip dosed Albino Swiss CD-1 mouse assessed as protection against 32 mA current-induced seizure treated up to 2 hrs prior to 6-Hz current induction measured at time to peak effect. It counts as functional. To be noted: Swiss CD-1, ip.
For data set [4], the system named is Mus musculus. Description: Anticonvulsant activity in ip dosed Albino Swiss CD-1 mouse assessed as protection against maximal electroshock-induced seizures pretreated up to 2 hrs followed by 50 Hz current induction for […] measured at time to peak effect. It counts as functional. To be noted: Swiss CD-1, ip.
Data set [5] has as its system Mus musculus. Description: Protection index, ratio of TD50 for neurotoxicity in ip dosed Albino Swiss CD-1 mouse to ED50 for ip dosed maximal electroshock induced seizure Albino Swiss CD-1 mouse. The essentials: (§1)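 Acute neurological toxicity after ip dosing (1% Tween 80 suspension) was assessed in the mouse chimney test. TD50 with 95% confidence limits was derived by probit analysis. Protective index is TD50 from the chimney test divided by ED50 from the MES, scPTZ or 6 Hz test.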

Data set [6] is described as follows: Neurotoxicity in ip dosed Albino Swiss CD-1 mouse assessed as induction of motor impairment measured up to 60 secs by chimney test. The format is toxicity, organism-based. The following applies: in vivo. The essentials:
as §1

In data set [7] the test system is Mus musculus. Description: Protection index, ratio of TD50 for neurotoxicity in ip dosed Albino Swiss CD-1 mouse to ED50 for ip dosed Albino Swiss CD-1 mouse model of 6 Hz-induced siezures. The essentials:
as §1

The subject of data set [8] is Mus musculus. Description: Anticonvulsant activity in Albino Swiss CD-1 mouse assessed as protection against maximal electroshock-induced seizures at 100 mg/kg, ip pretreated up to 2 hrs followed by 50 Hz current induction for […] relative to control. It counts as functional.
Data set [9] has as its system Mus musculus. Description: Anticonvulsant activity in Albino Swiss CD-1 mouse assessed as inhibition of pentylenetetrazole-induced seizures by measuring time to peak effect at 100 mg/kg, ip administered up to 2 hrs prior to PTZ induction measured for 30 mins. The format is functional.

As usually defined, the ED50 is the dose at which the effect has come halfway, by size or by number of responders. Regarding `COCC(C(=O)N1CCN(c2cccc(OC)c2)CC1)N1C(=O)CCC1=O` (stereo unspecified), in the data set with Mus musculus [1], the Activity result was “<=75%”. The Time in the data set on Mus musculus [2] amounted to 0.25 h. Besides, the ED50 with Mus musculus [3] was greater than 100 mg/kg.

What is called TD50 is the dose at which the toxic effect under study appears in half of the subjects. Regarding `COC[C@H](C(=O)N1CCN(c2ccc(C(F)(F)F)cc2)CC1)N1C(=O)CCC1=O`, the 50% effective dose (ED50) with Mus musculus [4] is 80.9 to 88.9 mg/kg; with Mus musculus [3], 21.1 to 22.1 mg/kg. Besides, in the data set with Mus musculus [2], the Time was in the range of 0.25 to 1 h. The results for the “Ratio TD50/ED50” value in the data set with Mus musculus [5] and with Mus musculus [7] were 1.9 - 2.1 and 8 - 9.2, respectively. The TD50 at 1 min in [6] was in the range of 167 to 194 mg/kg.

Turning to `COCC(C(=O)N1CCN(C)CC1)N1C(=O)CCC1=O` (stereo unspecified), the Activity entry with Mus musculus [1] is “<=75%”. Besides, in the data set on Mus musculus [2], the Time was 0.25 h. Moreover, the ED50 with Mus musculus [3] was found to be 68.2 mg/kg. The TD50 at 1 min in data set [6] was greater than 500 mg/kg. In the data set with Mus musculus [7], the “Ratio TD50/ED50” value is on record as greater than 7.3.

Take `COCC(C(=O)N1CCN(c2ccc(Cl)cc2)CC1)N1C(=O)CCC1=O` (stereo unspecified): in the data set on Mus musculus [1], the Activity result was “<=75%”. Further, in the data set with Mus musculus [2], the Time lay within 0.25 to 1 h. For the same molecule, the ED50 in the data set with Mus musculus [3] lay in the range of 45.5 to 77 mg/kg. The TD50 at 1 min in data set [6] fell in the range of 180 to 208 mg/kg. In the data set with Mus musculus [7], the “Ratio TD50/ED50” value is given as 2.4 - 4.6.

Take `COC[C@@H](C(=O)N1CCN(c2ccc(C(F)(F)F)cc2)CC1)N1C(=O)CCC1=O`: the ED50 in the data set with Mus musculus [4] is greater than 120 mg/kg; with Mus musculus [3], 37.9 to 49.2 mg/kg. Also, in the data set with Mus musculus [2], the Time lay within 0.25 to 0.5 h. In data set [6], the TD50 at 1 min lay in the range of 243 to 246 mg/kg. Moreover, the “Ratio TD50/ED50” value in the data set with Mus musculus [7] was 5 - 6.4.

On to `COCC(C(=O)N1CCN(c2cccc(C)c2)CC1)N1C(=O)CCC1=O` (stereo unspecified), for which the Activity entry with Mus musculus [1] and with Mus musculus [8] was “<=75%” throughout. The Time with Mus musculus [2] is 0.25 h. Also, the ED50 in the data set with Mus musculus [3] was determined as 47.7 mg/kg. In addition, the TD50 at 1 min in data set [6] was 213 mg/kg. In the data set on Mus musculus [7], the “Ratio TD50/ED50” value amounted to 4.5.

As for `CC[C@@H](C(N)=O)N1CCCC1=O` [LEVETIRACETAM], the median effective dose (ED50) with Mus musculus [4] is greater than 500 mg/kg. Moreover, in the data set with Mus musculus [2], the Time came out at 1 h. In data set [6], the TD50 at 1 min was greater than 500 mg/kg. Besides, in the data set on Mus musculus [7], the “Ratio TD50/ED50” value is given as greater than 33.8.

Take `COC[C@@H](NC(C)=O)C(=O)NCc1ccccc1` [LACOSAMIDE]: the values for the ED50 in the data set with Mus musculus [4] and in the data set on Mus musculus [3] were 9.4 mg/kg and 6.4 mg/kg, respectively. Besides, in the data set on Mus musculus [2], the Time was determined as 0.5 h. Besides, the “Ratio TD50/ED50” value in the data set with Mus musculus [5] is given as 3.6; in the data set with Mus musculus [7], 5.3. In addition, the TD50 at 1 min in data set [6] turned out to be 33.7 mg/kg.

Turning to `COCC(C(=O)N1CCN(c2cccc(Cl)c2Cl)CC1)N1C(=O)CCC1=O` (stereo unspecified), the Activity entry with Mus musculus [1] was “<=75%”. The Time with Mus musculus [2] lay within 0.25 to 0.5 h. Moreover, the ED50 in the data set with Mus musculus [3] was in the range of 38 to 54.7 mg/kg. Moreover, the TD50 at 1 min in data set [6] lay within 224 to 261 mg/kg. The “Ratio TD50/ED50” value with Mus musculus [7] is 4.8 - 5.9.

For the molecule `COCC(C(=O)N1CCN(c2ccc(F)cc2)CC1)N1C(=O)CCC1=O` (stereo unspecified), in the data set on Mus musculus [1], the Activity entry is “<=75%”. The Time in the data set with Mus musculus [2] was found to be 0.25 h. In addition, in the data set on Mus musculus [3], the ED50 is 71.4 mg/kg. For the same molecule, the TD50 at 1 min in [6] is 306 mg/kg. In the data set on Mus musculus [7], the “Ratio TD50/ED50” value worked out at 4.3.

For `COCC(C(=O)N1CCN(c2ccc(C)cc2)CC1)N1C(=O)CCC1=O` (stereo unspecified), the Activity result with Mus musculus [1] was “<=75%”. For the same molecule, in the data set with Mus musculus [2], the Time stood at 0.25 h. The ED50 in the data set with Mus musculus [3] came out at 21.1 mg/kg. Besides, the TD50 at 1 min in data set [6] was 204 mg/kg. For the same molecule, in the data set on Mus musculus [7], the “Ratio TD50/ED50” value is given as 9.6.

Regarding `CCC1(C)CC(=O)NC1=O` (stereo unspecified) [ETHOSUXIMIDE], the ED50 in the data set with Mus musculus [4] is greater than 500 mg/kg; in the data set on Mus musculus [3], 222 mg/kg. Besides, the Time with Mus musculus [2] and in the data set with Mus musculus [9] was 0.25 h throughout. The TD50 at 1 min in data set [6] came to 722 mg/kg. For the same molecule, in the data set on Mus musculus [7], the “Ratio TD50/ED50” value was 3.2.

Values taken from ChEMBL document CHEMBL4017532, “Multifunctional Hybrid Compounds Derived from 2-(2,5-Dioxopyrrolidin-1-yl)-3-methoxypropanamides with Anticonvulsant and Antinociceptive Properties” (J Med Chem, 2017).
